Like-named read-outs stand apart in the source and are kept apart here.
Tests used:
[1] = 1 M HCl, 298 K; cited from earlier work
[2] = T1-weighted phantom images at 7 T in mouse serum and PBS; format: physicochemical; details: 25 °C, 0.3 mM in mouse serum
In short: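 T1-weighted phantoms of Gd3+ complex in mouse blood serum were imaged at 7 T. A clinical Gd3+ agent and serum alone served as comparators. A spin echo sequence was used, TE = 10 ms, TR = 400 ms, and signal intensities were read.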

[3] = cited from earlier work

SMILES	kobs dissociation rate constant [1] [s⁻¹]	t1/2 dissociation half-life [1] [min]	signal intensity, T1-weighted phantom [2]	r1 relaxivity ([3]; 20 MHz, 25 °C) [mM⁻¹ s⁻¹]	kex^298 water exchange rate ([3]; SAP isomer)	ΔH≠ ([3]; SAP isomer) [kcal/mol]	ΔS≠ ([3]; SAP isomer)	kex^298 water exchange rate ([3]; TSAP isomer)	ΔH≠ ([3]; TSAP isomer) [kcal/mol]	τR^298 rotational correlation time [3] [ps]
O=C([O-])CN1CCNCCN(CC(=O)[O-])CCN(CC(=O)[O-])CC1.[Gd+3] [GdDO3A]	0.023	0.5								
O=C([O-])CN1CCN(CC(=O)[O-])CCN(CC(=O)O)CCN(CC(=O)[O-])CC1.[Gd+3] [GdDOTA]	1.8e-06	6418	3.97 × 10^4							
CC(O)CN1CCN(CC(=O)[O-])CCN(CC(=O)[O-])CCN(CC(=O)[O-])CC1.[Gd+3] (centres unmarked) [GdHPDO3A]	0.00026	44		4.6	1.56 10^6 s^−1	12.7	+52 kJ mol^−1 K^−1	112 10^6 s^−1	3.59	65

From publication PMC12778361 (Chemical Science, 2025)
